Where a SMILES comes first, the peptide text is derived from it.

The target of experiment [1] is D(2) dopamine receptor (Bos taurus) (UniProt P20288). The experiment is described as follows: Percentage of receptor in the high affinity form for the compound to Dopamine receptor D2 in absence of Gpp(NH)p. It counts as functional. The procedure, abridged:
(§1)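 Bovine striatal membranes (150-200 µg protein) were incubated with 0.2 nM [3H]spiroperidol and varying N-propylnorapomorphine, with or without 100 µM Gpp(NH)p and 100 nM peptidomimetic, plus 50 nM ketanserin, for 1 h at 22 °C, then GF/B filtered. Nonspecific binding was set with 1.0 µM (+)-butaclamol. A two-site fit gave high/low-affinity fractions; Ki values came via Cheng-Prusoff. Mean ± SEM of 3-4 experiments.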

Experiment [2] has the same target. The experiment is described as follows: Percentage of receptor in the low affinity form for the compound to Dopamine receptor D2 in absence of Gpp(NH)p. It counts as functional. The procedure, abridged:
as §1

Experiment [3] shares this target. The experiment is described as follows: Percentage of receptor in the low affinity form for the compound to Dopamine receptor D2 in presence of Gpp(NH)p. Format: functional. An outline of the steps:
as §1

For experiment [4] the target is unchanged. The experiment is described as follows: Percentage of receptor in the high affinity form for the compound to Dopamine receptor D2 in presence of Gpp(NH)p. Format: functional. The procedure, abridged: as §1
The target is the same in experiment [5]. The experiment is described as follows: Percentage of receptor in the low affinity form for the compound to Dopamine receptor D2 in presence of Gpp(NH)p (pre treated with 1 uM).
Experiment [6] has the same target. The experiment is described as follows: Percentage of receptor in the high affinity form for the compound in absence of Gpp(NH)p (Pre treated with 1 uM) to Dopamine receptor D2.
For experiment [7] the target is unchanged. Put plainly: Percentage of receptor in the low affinity form for the compound in absence of Gpp(NH)p (Pre treated with 1 uM) to Dopamine receptor D2.
For experiment [8] the target is unchanged. Put plainly: Percentage of receptor in the high affinity form for the compound to Dopamine receptor D2 in presence of Gpp(NH)p (pre treated with 1 uM). It counts as functional.

Sequence of D(2) dopamine receptor (Bos taurus) (P20288 whole entry): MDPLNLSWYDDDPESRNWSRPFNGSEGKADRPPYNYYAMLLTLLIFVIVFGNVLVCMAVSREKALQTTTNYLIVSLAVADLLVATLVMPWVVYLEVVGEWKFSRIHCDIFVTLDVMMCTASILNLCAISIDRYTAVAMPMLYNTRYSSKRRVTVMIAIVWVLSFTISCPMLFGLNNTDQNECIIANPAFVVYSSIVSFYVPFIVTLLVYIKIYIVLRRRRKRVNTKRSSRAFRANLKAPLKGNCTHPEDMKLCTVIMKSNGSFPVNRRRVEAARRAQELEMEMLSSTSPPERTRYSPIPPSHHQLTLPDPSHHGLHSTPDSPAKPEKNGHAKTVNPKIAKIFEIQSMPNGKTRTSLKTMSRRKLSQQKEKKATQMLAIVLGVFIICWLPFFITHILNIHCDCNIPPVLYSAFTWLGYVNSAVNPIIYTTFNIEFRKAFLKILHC

In the case of `NC(=O)[C@H]1CS[C@@H]2C[C@@H](N3CC(=O)N4CCC[C@H]4C3=O)C(=O)N12`, the RH is 49% in experiment [1] and 18.5% in experiment [4]. Besides, the RL in experiment [2] worked out at 51%; in experiment [3], 81.5%.
For `CC(C)C[C@H](NC(=O)[C@@H]1CCCN1)C(=O)NCC(N)=O` (H-Pro-Leu-Gly-NH2), the RH in experiment [1] stood at 49%; in experiment [6], 61%; in experiment [8], 32%; in experiment [4], 19%. In addition, the RL stood at 72% in experiment [5], 51% in experiment [2], 82% in experiment [3] and 41% in experiment [7].
In the case of `NC(=O)CN1CC[C@@H](N2CC(=O)N3CCC[C@H]3C2=O)C1=O`, the values for the RH in experiment [1] and in experiment [4] were 46% and 22%, respectively. Besides, the RL in experiment [2] was found to be 55%; in experiment [3], 78%.
The matching figures for `CC(C)C[C@@H](C(=O)NCC(N)=O)N1CC(=O)N2CCC[C@H]2C1=O`: 56.2%, 18.8%, 43.8% and 81.2%.

The record behind these values is ChEMBL document CHEMBL1130216, “Design, synthesis, and dopamine receptor modulating activity of diketopiperazine peptidomimetics of L-prolyl-L-leucylglycinamide” (J Med Chem, 1997).
